Screening results (PubChem)
The list is not random: actives were taken first. Their share in the collection is about 4%.
NR3A LBD binder: binders of NR3A ligand-binding domain, primary screen, biophysical, differential scanning fluorimetry, uHTS | Glutamate receptor ionotropic, NMDA 3A (GRIN3A) ligand-binding domain | NR3A LBD differential scanning fluorimetry, Tm shift; 0% = protein alone, 100% = glycine-bound protein | Tm shift relative to glycine control, % at 25 µM | hit rate 2.5% among 340,000;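 active = melting temperature shift of at least 10% of the positive control shift, at one fixed dose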
Cardio protect: cardioprotection against H2O2-induced cell death, primary screen, uHTS, H9c2 cells, ATPLite luminescence; H9c2 cardiomyocytes, H2O2 injury protection, 2 h; protection from H2O2 cell death, % at 20 µM; hit rate 0.63% among 360,000; AID 588492, 2011;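 active = compounds giving at least 50% protection of heart cells from peroxide-induced death in the single-dose screen, raw or plate-pattern-corrected value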;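 also: 0% = DMSO wells with peroxide and 100% = DMSO wells without peroxide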
SENP1 inh: human SENP1 catalytic domain inhibitors, primary screen, biochemical, FRET, uHTS; recombinant SENP1 catalytic domain, CyPet-SUMO1-YPet FRET cleavage; inhibition, % at 10 µM; hit rate 0.21% among 360,000; AID 624204, 2012;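 active = inhibition at least 30% at 10 µM, raw YFP signal under a set limit, fluorescence ratio 0.5 to 1.5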;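 also: 0% = enzyme with DMSO and 100% = no enzyme wells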
Target sequence (Q9P0U3 419-644 limits assumed): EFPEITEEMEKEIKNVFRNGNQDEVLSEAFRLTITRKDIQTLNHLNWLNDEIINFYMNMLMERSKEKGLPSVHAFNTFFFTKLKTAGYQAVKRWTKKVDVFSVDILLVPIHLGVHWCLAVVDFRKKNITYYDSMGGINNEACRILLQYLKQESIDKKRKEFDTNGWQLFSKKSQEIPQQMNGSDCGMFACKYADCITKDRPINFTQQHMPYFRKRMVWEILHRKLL
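system = hSENP1 catalytic domain, recombinant | reagent = SFCypet-SUMO1-SFYpet substrate at 25 nM | doses = one dose per compound, 10 µM, 0.5% DMSO | incubation = enzyme reaction for 50 min at room temperature, dark | measured by = FRET, CFP and YFP emission | controls = no-enzyme low, enzyme-DMSO high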
Arr AP2 block: inhibitors of beta-arrestin/AP2 binding, primary screen, biochemical, GPCR trafficking, flow cytometry. hit rate 0.31% among 340,000. FITC-arrestin peptide / GST-AP2 beads; AP2 beta2 appendage carries R879A mutation. inhibition, % at 10 µM. beta-arrestin 1 C-terminal peptide binding to AP2 beta2-adaptin appendage (human);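 active = inhibition above a set limit, near 3 SD of compounds lacking own fluorescence, cut at about 54% in these data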;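 also: plate controls were DMSO wells for no effect and 5 µM unlabelled arrestin peptide for full effect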
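System: GST-AP2 R879A bound to glutathione beads, E. coli-expressed. Also added: 50 nM FITC-arrestin peptide. Schedule: compound with beads 12 min RT, then probe 1 h RT. Signal: bead flow cytometry, FITC channel. Read-out basis: percent response.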
hiPSC survival: enhancers of single-cell hiPSC survival, primary screen, ATPlite luminescence; 100% = ROCK inhibitor wells, 0% = DMSO; survival enhancement, % at 20 µM; hit rate 0.044% among 360,000; in the data active = survival enhancement above about 18%;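 also: cells exposed to compounds for 16 hours before the ATP read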
FAS TE block: FAS thioesterase domain inhibitors, primary screen, biochemical, fluorescence intensity, uHTS; inhibition, % at 15 µM; hit rate 0.67% among 360,000; Fatty acid synthase (Homo sapiens), P49327; recombinant FAS-TE, OMFH fluorogenic substrate, fluorescence endpoint;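 active = compounds whose normalised, plate-corrected inhibition of enzyme fluorescence in the single-dose primary screen is 50% or more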;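 also: 0% = DMSO with enzyme and 100% = substrate without enzyme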
* marks the source's active call; other numbers are inactive results; . = no result shown.

SMILES	NR3A LBD binder	Cardio protect	SENP1 inh	Arr AP2 block	hiPSC survival	FAS TE block
Cc1ccc(CCN2CC(C(=O)NCCCN3CCCCCC3)CC2=O)cc1 (centres undefined)	2	5	-4	-8	22*	-7
Cc1cc(C)cc(CC(=O)N2CCC2(C)C(=O)NS(=O)(=O)c2ccc(Br)cc2)c1 (centres undefined)	.	3	0	.	-2	-4
Cc1cc([N+](=O)[O-])ccc1P(=O)(O)c1ccc([N+](=O)[O-])cc1C	15*	0	2	8	2	-2
COc1ccc(OC(F)(F)F)cc1CC1(C)C(=O)Nc2ccc(S(=O)(=O)NC3CCCCC3)cc21 (centres undefined)	.	2	-2	.	7	20
Cc1cc(SCC(=O)Nc2ccc(O)cc2)n2ncc(-c3ccccc3)c2n1	27*	-4	-1	9	1	7
C/C(CC(=O)Nc1ccc2c(c1)OCCO2)=N\NC(=O)Cc1ccc(Cl)cc1	-1	3	2	-3	0	3
Cc1cccc(NC(=O)CSc2nnc(NC(=O)C3CC3)s2)c1C	-1	-5	2	-15	1	-5
Cc1cc([N+](=O)[O-])nn1CC(=O)Nc1sc2c(c1C(N)=O)CCCC2	1	8	-5	-6	-1	1
CC1=C(C(=O)N(C(C)C)C(C)C)CC(CC(=O)NC2CCCCC2)C(=O)N1Cc1ccc(F)cc1 (centres undefined)	.	0	4	.	0	-3
CS(=O)(=O)N1CCc2cc(C(=O)Nc3cccc([N+](=O)[O-])c3)ccc21	31*	6	0	-4	0	10
Cc1ccc(C)c(NC(=S)NC(NC(=O)/C=C/c2ccccc2)C(Cl)(Cl)Cl)c1 (centres undefined)	14*	-27	-1	-2	0	0
CC(C)c1c(C(=O)N/N=C/c2ccccc2OCc2c(F)cccc2Cl)nnn1-c1nonc1N	13*	-3	2	1	0	31
Cc1nc(Nc2ccccc2Cl)sc1C(=O)Nc1ccccc1	9	-1	-2	8	-1	10
O=C(NNC(=O)c1cc2ccccc2cc1O)c1cccs1	-4	0	-8	2	-1	8
CCCC(=O)N1CCOCC1c1cc(C(=O)NCc2ccccc2)no1 (centres undefined)	.	8	1	.	2	-9
Cc1ccc(NC(=O)Nc2ccccc2)cc1[N+](=O)[O-]	13*	-3	0	-6	3	9
COc1ccc(-c2cc(=O)oc3c(C)c(O)c(CN(C)C)cc23)cc1	0	70*	-25	-12	-3	0
O=C(CN1CCN(S(=O)(=O)c2ccc(Br)cc2)CC1)c1ccc(O)c(O)c1	2	71*	-3	1	1	-4
Cc1csc(NC(=O)Nc2ccc(Cl)cc2)n1	21*	-10	3	12	-2	0
CCOc1ccc(C(=O)NCCCCNC(=O)c2ccc(OCC)cc2)cc1	15*	3	-1	8	0	-11
O=c1nc(N/N=C/c2ccccn2)cn[nH]1	0	55*	3	15	-4	-4
O=C(C[C@H]1C[C@H](C(=O)N2CCCCC2)[C@@]2(CCc3ccccc3)c3[nH]c4cc(-c5ccco5)ccc4c3CCN2C1=O)NCc1ccco1	0	-6	-42	1	-4	18
O=C(OCC(=O)N1CCCC1)c1ccc(O)cc1	0	-2	1	-8	0	-2
COC(=O)[C@@]12CCCCN1[C@H](c1ccc(-c3ccc(C(C)=O)cc3)c(OC)c1)[C@@H]1C(=O)N(C)C(=O)[C@@H]12	1	3	-1	-12	1	19
CC(=O)Nc1ccc(N2C(=O)c3ccc(C(=O)Nc4nnc(SCc5ccc(F)cc5)s4)cc3C2=O)cc1	10*	-4	1	1	-3	7
SMILES	NR3A LBD binder	Cardio protect	SENP1 inh	Arr AP2 block	hiPSC survival	FAS TE block
Cc1cc(F)ccc1NC(=O)c1ccc(NS(=O)(=O)c2cc(C(C)(C)C)ccc2C)cc1	9	-4	4	-8	-3	17
CCCCn1c(=NC(=O)c2cccnc2)c(C#N)cc2c(=O)n3cccc(C)c3nc21	-3	54*	-23	2	3	19
CCC(c1nnnn1CCOC)N1CCN(Cc2ccccc2OC)CC1 (centres undefined)	15*	11	1	-7	1	-6
N#Cc1nc(Nc2cccc(Cl)c2)c2ncn(C3CCCC3)c2n1	11*	-16	-77	4	-2	24
O=C(c1cc(COc2ccc(F)cc2Cl)on1)N1CCCCCCC1	1	-3	-2	-6	0	16
COc1ccc(CCNC(=O)c2cc(S(=O)(=O)N3CCCCC3)ccc2Cl)cc1	15*	-10	2	-11	4	5
Cc1cccc(NC(=O)c2cc3c([nH]c4ccccc43)c(C)n2)c1C	14*	11	-30	-7	0	-6
COc1cccc(NC(=O)Nc2ccc(C)c(Cl)c2)c1	34*	-10	5	1	-2	7
CNc1oc(/C=C/c2cccc(OC)c2)nc1C#N	23*	-1	-169	20	0	4
O=c1oc(-c2ccc(O)c(O)c2)cc2cc(O)cc(O)c12	20*	42	-4	18	-1	-4
CCOc1cc(/C=C2\C(=O)N(c3nc(-c4ccc(Br)cc4)cs3)N=C2c2ccccc2)ccc1O	16*	-29	2	34	-3	5
O=C(c1ccc2nc(-c3ccco3)c(-c3ccco3)nc2c1)N1CCN(c2ccccc2)CC1	-3	13	-24	4	0	21
Cc1ccc(S(=O)(=O)NC(C(=O)O)c2ccccc2)cc1 (centres undefined)	-2	5	2	9	0	-5
Oc1ccccc1/C=N/Nc1ccccc1	13*	-12	-1	10	-2	14
CC(C)(C)NC(=O)c1cc(-c2ccccc2)n[nH]1	1	-19	1	30	0	-3
Cc1cc(C)c2c(CN3CCN(c4ccccc4F)CC3)cc(=O)oc2c1	.	-3	0	.	1	39
CCCCCCCCCCCCCCCC[n+]1ccc(C(N)=O)cc1	16*	-11	-2	13	-2	-133
COc1ccc(OC)c(NC(=O)C(CC(C)C)NC(=O)C2CCCCC2)c1 (centres undefined)	1	14	2	44	24*	7
Cc1cccc([C@@H]2[C@@H]3C(=O)N(Cc4ccccc4)C(=O)[C@@H]3[C@]3(CC(C)C)C(=O)N(c4cccc(Br)c4)C(=O)N23)c1	-4	1	2	0	3	88*
